The test system of data set [1] is Salmonella typhimurium. The experiment in a line: Mutagenic activity in Salmonella typhimurium TA 100 at 5 to 100 ug by Ames test in presence of Fischer-344 rat liver S9 fraction. The class given is toxicity, organism-based, Salmonella enterica subsp. enterica serovar Typhimurium. The method in brief: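 TA100 plate-incorporation assay: compound in 50 µL Me₂SO, 0.1 mL overnight broth culture, 200 µL S-9 mix and 2 mL top agar (45 °C), poured on minimal glucose agar. S-9 from Aroclor 1254-induced rats (500 mg/kg, 5 days earlier); mix per mL: 100 µmol K phosphate pH 7.4, 8 µmol MgCl₂, 5 µmol G6P, 4 µmol NADP⁺. His⁺ revertants/plate, mean of four trials.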

Data set [2] has as its system Salmonella typhimurium. In words: Toxicity in Salmonella typhimurium TA 100 at 5 to 100 ug in presence of Fischer-344 rat liver S9 fraction. Type of data set: organism-based, Salmonella enterica subsp. enterica serovar Typhimurium. The method in brief: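 Percent survivors were measured with diluted TA100 broth culture under the same S-9 plating conditions as the mutagenicity assay, except that excess histidine was added to the top agar.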

Data set [3] deals with Salmonella typhimurium. In words: Mutagenic activity in Salmonella typhimurium TA 100 at 5 to 100 ug by Ames test in absence of Fischer-344 rat liver S9 fraction. Type of data set: toxicity, organism-based, Salmonella enterica subsp. enterica serovar Typhimurium. The settings on record: in vivo. A general note: In the Ames test, an excess of revertant colonies over the control signals mutagenicity.

The subject of data set [4] is Salmonella typhimurium. In words: Mutagenic activity in Salmonella typhimurium TA 100 at 5 to 100 ug by Ames test in presence of Fischer-344 rat liver S9 fraction relative to 5-methylchrysene.
Data set [5] concerns Salmonella typhimurium. In words: Mutagenic activity in Salmonella typhimurium TA 100 at 50 ug by Ames test in absence of Fischer-344 rat liver S9 fraction. The settings on record: in vivo. Type of data set: toxicity, organism-based, Salmonella enterica subsp. enterica serovar Typhimurium.

With `Cc1cc2ccccc2c2ccc3ccccc3c12`, the values for the Activity entry in the data set with Salmonella typhimurium [1] and in the data set on Salmonella typhimurium [2] were “Toxic” and “Non-toxic”, respectively.

With `O=c1oc2cccc3ccc4c5ccccc5cc1c4c32`, the Activity result in the data set on Salmonella typhimurium [3] was “Non-toxic”; in the data set with Salmonella typhimurium [1], “Toxic”; in the data set on Salmonella typhimurium [2], “Non-toxic”.

As for `Cc1cc2ccccc2c2c(C)cc3ccccc3c12`, the Activity result in the data set with Salmonella typhimurium [1] is on record as “Toxic”; in the data set with Salmonella typhimurium [2], “Non-toxic”.

For the compound `COC(=O)c1cc2ccccc2c2ccc3c(c12)CCCC3`, the Activity entry in the data set with Salmonella typhimurium [4] and in the data set on Salmonella typhimurium [2] was “Non-toxic” throughout.

Regarding `Cc1cc2ccccc2c2ccc3c(c12)C=CC(O)C3O` (stereo not drawn), the Activity result in the data set on Salmonella typhimurium [5] was “Toxic”.

As to `COC(=O)c1cc2ccccc2c2ccc3ccccc3c12`, the Activity entry with Salmonella typhimurium [4] and in the data set with Salmonella typhimurium [2] was “Non-toxic” each time.

Consider `OCc1cc2ccccc2c2ccc3ccccc3c12`, for which the Activity entry in the data set on Salmonella typhimurium [4] and in the data set on Salmonella typhimurium [2] was “Non-toxic” each time.

For the compound `OCc1cc2ccccc2c2ccc3c(c12)CCCC3`, the Activity entry in the data set with Salmonella typhimurium [4] and in the data set on Salmonella typhimurium [2] was “Non-toxic” in each case.

As for `CC(=O)OCc1cc2ccccc2c2ccc3ccccc3c12`, the Activity result in the data set on Salmonella typhimurium [4] and in the data set on Salmonella typhimurium [2] was “Non-toxic” in each case.

These data come from ChEMBL document CHEMBL3227943, “Synthesis and mutagenicity of 5,11-dimethylchrysene and some methyl-oxidized derivatives of 5-methylchrysene” (J Med Chem, 1979).
